Results collected from several papers.
Lines come from different studies, so protocols differ.
CYP2E1: Cytochrome P450 2E1 (CYP2E1, Homo sapiens, UniProt P05181)

Structure (SMILES)	tested on	assay	system	conditions	quantity	value
O=C(CN1C(=O)Cc2c([nH]c3ccc(Br)cc23)-c2ccc(Cl)cc21)N1CCNCC1	J774	cell growth or viability, WST-1		24 h	CC50	≤ 10 µM
Cc1csc2c(=O)n(O)c(=O)[nH]c12	HFF	cell growth or viability, MTS		10 µM, 7 days	viability	122%
Nn1nnc2ccccc21	CYP2E1	enzyme activity, inhibitor, HPLC			IC50	37.7 µM
CCN(CC)C(=O)[C@@]1(c2ccccc2)C[C@H]1CN			male cynomolgus monkey, plasma	oral, 30 mg/kg	Cmax	5020 ng/mL
O=c1[nH]c2c(-c3ccccc3)csc2c(=O)n1O	HFF	cell growth or viability, MTS		10 µM, 7 days	viability	130%
CC(C)(C)NC(=O)CN1C(=O)Cc2c([nH]c3ccc(Br)cc23)-c2ccc(Cl)cc21	J774	cell growth or viability, WST-1		24 h	CC50	≥ 100 µM
Cn1ccc(COc2cnc(C(N)=O)cc2-c2ccc(O[11CH3])cc2F)n1			male mouse, pancreas	intravenous, 2.5 MBq, 1 h	tracer uptake	5.87 %ID/g
CC1COc2ccccc2N1C(=O)C(Cl)Cl (stereo not drawn)		metabolic stability	female monkey, liver microsomes	5 µM, pH 7.4	microsomal CLint	1400 µL/min/mg
Cc1c(C(=O)O)sc2[nH]c(=O)n(O)c(=O)c12	HFF	cell growth or viability, MTS		10 µM, 7 days	viability	94%
Nc1ccc(C=Cc2ccc([125I])cc2)cc1			Swiss mouse, brain	intravenous, 5 µCi, 2 h	tracer uptake	1.12 %ID/g
O=c1[nH]c2sc(-c3ccc(Cl)cc3)cc2c(=O)n1O	HFF	cell growth or viability, MTS		10 µM, 7 days	viability	101%
O=C(CCCCCCC(=O)Nc1ccc(CC[18F])cc1)NO			male nude mouse, stomach	intravenous, 2 h, tumour-bearing	tracer uptake	1 %ID/g
O=C(CN1C(=O)Cc2c([nH]c3ccc(Br)cc23)-c2ccc(Cl)cc21)N1CCOCC1	J774	cell growth or viability, WST-1		24 h	CC50	≤ 10 µM
O=c1[nH]c2scc(-c3ccccc3)c2c(=O)n1O	HFF	cell growth or viability, MTS		10 µM, 7 days	viability	90%
CCc1cc(/C(C)=N/OCc2ccc(C3CCCCC3)c(C(F)(F)F)c2)ccc1CN1CC(C(=O)O)C1	CYP2E1	enzyme activity, inhibitor	human, liver microsomes	100 µM, 20 min	inhibition	32.6%
